Legend:
MCF7 = assay: Cytotoxicity against human MCF7 cells after 24 hrs by MTT assay; format: functional; conditions: MCF7, 24 h
Method in brief: (§1)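 Cells kept at 37 °C in humidified 5% CO2 and seeded at 5 × 10³ cells/well the day before. They were PBS-washed, given fresh medium, then exposed to test compounds (0.1–100 µM) for 24 h. MTT (5 mg/mL in PBS) was then added for 4 h at 37 °C. Formazan was dissolved in DMSO and OD read at 570 nm. Each concentration was run in three experiments, three replicates each.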

COLO 205 = assay: Cytotoxicity against human COLO205 cells after 24 hrs by MTT assay; format: functional; conditions: COLO 205, 24 h; method in brief: as §1
[1] = target: 5-lipoxygenase (Solanum tuberosum); assay: Inhibition of 5-lipoxygenase
HaCaT = assay: Cytotoxicity against human HaCaT cells at up to 100 uM after 24 hrs by MTT assay; format: cell-based; method in brief: as §1

IC50 [1] [µM]	SMILES	GI50 (MCF7) [µM]	GI50 (COLO 205) [µM]	Activity (HaCaT)
> 100	COc1ccc(/C=C/C(=O)c2ccc(OCC=C(C)C)cc2O)cc1OC	> 100	> 100	–
> 100	COc1cccc(/C=C/C(=O)c2ccc(OCC=C(C)C)cc2O)c1OC	> 100	> 100	–
> 100	COc1cc(/C=C/C(=O)c2ccc(OCC=C(C)C)cc2O)cc(OC)c1OC	81	96	–
4	COc1cc(/C=C/C(=O)c2ccc(OCC=C(C)C)cc2OCC=C(C)C)cc(OC)c1OC	9	78	Non-toxic
9	COc1ccc(/C=C/C(=O)c2ccc(OCC=C(C)C)cc2OCC=C(C)C)cc1OC	66.5	90	–
49	COc1ccc(/C=C/C(=O)c2ccc(OCC=C(C)C)cc2OCC=C(C)C)c(OC)c1OC	92	> 100	–

The next lines start with the compound.

SMILES	IC50 [1] [µM]	GI50 (MCF7) [µM]	GI50 (COLO 205) [µM]	Activity (HaCaT)
COc1cccc(/C=C/C(=O)c2ccc(OCC=C(C)C)cc2OCC=C(C)C)c1OC	–	73	99	–
COc1ccc(/C=C/C(=O)c2ccc(OCC=C(C)C)cc2OCC=C(C)C)cc1	–	67.5	97	–
COc1ccc(/C=C/C(=O)c2ccc(OCC=C(C)C)cc2O)c(OC)c1OC	> 100	> 100	> 100	–
COc1ccc(/C=C/C(=O)c2ccc(OCC=C(C)C)cc2O)cc1	> 100	97.5	> 100	–
